Test [1] deals with T1, Proto-oncogene tyrosine-protein kinase Src (Homo sapiens, UniProt P12931). In words: Inhibition of Src at 10 uM. In short, it runs like this: (§1)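 Wells were precoated with 20 μg/mL poly(Glu,Tyr)4:1 substrate, then given an 8 μM ATP solution (added concentration) and compound. Purified EGFR or Src in kinase buffer ran for 60 min at 37 °C, in triplicate, with 0.1% DMSO as negative control. Phosphotyrosine was detected with PY99, HRP anti-mouse IgG and o-phenylenediamine/H2O2 at A490. Inhibition % = [1 − A490/A490 control] × 100, and IC50 was taken from inhibition curves.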

Test [2] has as its target Epidermal growth factor receptor (Homo sapiens) (UniProt P00533). In words: Inhibition of EGFR at 10 uM. Put shortly: as §1
In test [3] the target is T1, Proto-oncogene tyrosine-protein kinase Src. Nature of the test: Inhibition of Src. Put shortly:
as §1

pIC50: −log10 of the molar value.

Sequence of Epidermal growth factor receptor (Homo sapiens) (P00533 whole entry): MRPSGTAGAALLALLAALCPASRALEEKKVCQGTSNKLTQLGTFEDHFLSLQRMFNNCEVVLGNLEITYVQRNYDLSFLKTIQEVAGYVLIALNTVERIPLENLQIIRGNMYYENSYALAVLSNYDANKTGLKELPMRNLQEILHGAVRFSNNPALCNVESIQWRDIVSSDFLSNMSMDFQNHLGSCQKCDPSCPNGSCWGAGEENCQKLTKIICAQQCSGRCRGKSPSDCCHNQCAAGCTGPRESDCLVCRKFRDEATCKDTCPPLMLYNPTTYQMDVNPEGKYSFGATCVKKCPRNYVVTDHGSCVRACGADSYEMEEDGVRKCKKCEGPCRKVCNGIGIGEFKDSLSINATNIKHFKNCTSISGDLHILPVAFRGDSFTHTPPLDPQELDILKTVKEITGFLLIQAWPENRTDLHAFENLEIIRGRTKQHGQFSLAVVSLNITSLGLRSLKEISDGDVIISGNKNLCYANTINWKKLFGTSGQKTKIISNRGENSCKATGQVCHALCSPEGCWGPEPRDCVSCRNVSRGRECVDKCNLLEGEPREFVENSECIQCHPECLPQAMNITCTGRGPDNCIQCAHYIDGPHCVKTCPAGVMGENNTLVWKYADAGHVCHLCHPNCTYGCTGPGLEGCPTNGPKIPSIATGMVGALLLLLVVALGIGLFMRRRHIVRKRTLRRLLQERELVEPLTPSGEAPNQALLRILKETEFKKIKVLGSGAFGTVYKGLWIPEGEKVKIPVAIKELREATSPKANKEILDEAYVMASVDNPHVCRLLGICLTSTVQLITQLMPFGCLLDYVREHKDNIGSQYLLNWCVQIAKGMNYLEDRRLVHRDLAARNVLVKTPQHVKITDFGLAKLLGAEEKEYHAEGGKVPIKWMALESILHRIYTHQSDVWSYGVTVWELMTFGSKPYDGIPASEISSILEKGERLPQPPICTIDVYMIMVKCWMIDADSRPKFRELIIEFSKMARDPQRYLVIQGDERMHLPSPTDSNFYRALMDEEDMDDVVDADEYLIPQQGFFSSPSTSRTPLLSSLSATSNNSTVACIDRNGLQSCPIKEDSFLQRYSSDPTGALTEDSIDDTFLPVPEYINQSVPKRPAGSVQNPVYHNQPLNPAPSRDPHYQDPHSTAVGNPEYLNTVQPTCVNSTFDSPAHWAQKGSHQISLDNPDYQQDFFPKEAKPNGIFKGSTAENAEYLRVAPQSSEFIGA
T1 sequence (P12931 2-536 limits assumed): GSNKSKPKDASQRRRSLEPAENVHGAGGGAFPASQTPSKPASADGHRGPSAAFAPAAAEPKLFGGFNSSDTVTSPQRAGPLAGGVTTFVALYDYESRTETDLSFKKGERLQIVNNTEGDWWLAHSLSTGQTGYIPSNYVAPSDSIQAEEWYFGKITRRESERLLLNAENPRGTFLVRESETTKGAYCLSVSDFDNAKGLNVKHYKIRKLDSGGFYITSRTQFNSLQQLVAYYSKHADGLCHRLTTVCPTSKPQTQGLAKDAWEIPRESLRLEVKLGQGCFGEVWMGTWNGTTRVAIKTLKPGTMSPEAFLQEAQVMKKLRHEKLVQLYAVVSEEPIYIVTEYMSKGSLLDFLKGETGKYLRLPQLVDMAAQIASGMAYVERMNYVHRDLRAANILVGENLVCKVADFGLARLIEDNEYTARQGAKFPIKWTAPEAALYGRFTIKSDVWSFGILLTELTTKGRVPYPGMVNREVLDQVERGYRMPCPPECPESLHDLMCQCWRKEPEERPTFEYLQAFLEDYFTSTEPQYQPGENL

With `CC(C)(C)OC(=O)N[C@@H](Cc1c[nH]c2ccccc12)C(=O)Oc1c(-c2ccc(O)c(O)c2)oc2cc(O)cc(O)c2c1=O`, the results for the inhibition in test [1] and in test [2] were 44.4% and 15.6%, respectively.

Take `CC(=O)N1CCC[C@H]1C(=O)Oc1c(-c2ccc(O)c(O)c2)oc2cc(O)cc(O)c2c1=O`: the figures for the inhibition in test [1] and in test [2] were 24.3% and 21%, respectively.

In the case of `CC(=O)N[C@@H](CC(C)C)C(=O)Oc1c(-c2ccc(O)c(O)c2)oc2cc(O)cc(O)c2c1=O`, the figures for the inhibition in test [1] and in test [2] were 39% and 25.9%, respectively.

As for `CC(C)[C@@H](NC(=O)OC(C)(C)C)C(=O)Oc1c(-c2ccc(O)c(O)c2)oc2cc(O)cc(O)c2c1=O`, the inhibition turned out to be 40.7% in test [1] and 22.3% in test [2].

Regarding `CC(C)(C)OC(=O)NCC(=O)Oc1c(-c2ccc(O)c(O)c2)oc2cc(O)cc(O)c2c1=O`, the inhibition in test [1] was 76.2%; in test [2], 43.2%. This compound also gave a negative logarithm of the IC50 (pIC50) in test [3] of 5.48.

With `O=c1c(O)c(-c2ccc(O)c(O)c2)oc2cc(O)cc(O)c12` [QUERCETIN], the negative logarithm of the IC50 (pIC50) in test [3] is 4.82.

As for `CC(C)(C)OC(=O)N[C@@H](Cc1ccccc1)C(=O)Oc1c(-c2ccc(O)c(O)c2)oc2cc(O)cc(O)c2c1=O`, the inhibition in test [1] came to 40.9%; in test [2] it was 35.9%.

In the case of `CC(C)[C@H](NC(=O)OC(C)(C)C)C(=O)Oc1c(-c2ccc(O)c(O)c2)oc2cc(O)cc(O)c2c1=O`, the inhibition in test [1] turned out to be 52.5%; in test [2] it was 21%. This compound also had a pIC50 in test [3] of 5.13.

On to `C[C@@H](O)[C@H](NC(=O)OC(C)(C)C)C(=O)Oc1c(-c2ccc(O)c(O)c2)oc2cc(O)cc(O)c2c1=O`, for which the inhibition in test [1] was found to be 76.1%; in test [2], 36.8%. In test [3], the negative-log IC50 (pIC50) was 5.46.

Take `C[C@H](NC(=O)OC(C)(C)C)C(=O)Oc1c(-c2ccc(O)c(O)c2)oc2cc(O)cc(O)c2c1=O`: the inhibition in test [1] worked out at 51.4%; in test [2] it was 35.9%. Further, the pIC50 in test [3] is 5.19.

For the compound `CC(C)C[C@@H](NC(=O)OC(C)(C)C)C(=O)Oc1c(-c2ccc(O)c(O)c2)oc2cc(O)cc(O)c2c1=O`, the inhibition in test [1] turned out to be 44.5%; in test [2], 29.2%.

In the case of `COc1cc2ncnc(Nc3ccc(OCc4ccccc4)cc3)c2cc1OC`, the inhibition in test [2] worked out at 97.2%.

`CC(=O)N[C@@H](Cc1ccccc1)C(=O)Oc1c(-c2ccc(O)c(O)c2)oc2cc(O)cc(O)c2c1=O`: the inhibition in test [1] turned out to be 60.5%; in test [2] it was 20.9%. In test [3], this compound showed a negative-log IC50 (pIC50) of 5.23.

Consider `CC(C)(C)n1nc(-c2ccc(Cl)cc2)c2c(N)ncnc21`, for which, in test [1], the inhibition worked out at 99%.

With `CC(C)C[C@H](NC(=O)OC(C)(C)C)C(=O)Oc1c(-c2ccc(O)c(O)c2)oc2cc(O)cc(O)c2c1=O`, the inhibition in test [1] was 55.4%; in test [2], 30.4%. The compound further had a pIC50 in test [3] of 5.38.

Turning to `CC(C)(C)OC(=O)N1CCC[C@H]1C(=O)Oc1c(-c2ccc(O)c(O)c2)oc2cc(O)cc(O)c2c1=O`, the inhibition came to 27.7% in test [1] and 19.3% in test [2].

`C[C@H](O)[C@@H](NC(=O)OC(C)(C)C)C(=O)Oc1c(-c2ccc(O)c(O)c2)oc2cc(O)cc(O)c2c1=O`: the inhibition in test [1] was determined as 71%; in test [2], 34.6%. This compound also gave a pIC50 in test [3] of 5.31.

As to `CC(C)(C)OC(=O)N[C@@H](CC(N)=O)C(=O)Oc1c(-c2ccc(O)c(O)c2)oc2cc(O)cc(O)c2c1=O`, the inhibition was found to be 50.8% in test [1] and 23.8% in test [2]. The compound further gave a pIC50 in test [3] of 5.00.

As usually defined, the inhibition is the percentage by which the read-out fell short of the control. Higher therefore signals a response far below the control. As a reminder, the pIC50 is the IC50 on a negative log10 scale, so that one unit is a factor of ten. Low readings indicate a large IC50, high ones a small IC50.

For the origin of these results see ChEMBL document CHEMBL1158361, “Discovering novel quercetin-3-O-amino acid-esters as a new class of Src tyrosine kinase inhibitors” (Eur J Med Chem, 2009).
